GASC1 inh – inhibitors of GASC-1 (KDM4C) histone demethylase, primary screen, biochemical, single concentration HTS; Lysine-specific demethylase 4C (Homo sapiens), Q9H3R0; 0.15% of 96,000 active; AID 720574, 2013; GST-KDM4C 2-372, H3K9me3 peptide, LANCE TR-FRET; inhibition, % at 12.5 µM;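 active = mean replicate inhibition above about 25%, with at least 55% of replicates also reaching it, limit read from the data, passing the limit was not always enough; inconclusive = only one of those two conditions met; inactive = neither condition met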
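Material: GST-tagged GASC-1 (JMJD2C) catalytic fragment, aa 2-372. Input: enzyme final amount 10 nM. Medium: HEPES buffer, pH 7.5, plus ascorbate. Reagent: H3K9me3 peptide substrate, Fe(II), 2-oxoglutarate. Doses: single dose. Times: reaction 30 min RT, detection step 1 h RT. Measured by: LANCE TR-FRET. Evaluation: Fall in 671/618 emission ratio as inhibition.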
Pf Dd2 growth – P. falciparum Dd2 growth inhibitors, primary screen, SYBR Green fluorescence, single dose replicates | 72 h; stronger effect = lower value | activity change, % at 10 µM | 2.3% of 94,000 active; in the data active = activity change below about -80%; inconclusive = no clear call, values can overlap the other calls
T cruzi growth-1 – T. cruzi intracellular proliferation inhibitors, primary screen, cell-based, beta-gal Tulahuen parasites, NIH3T3 host, luminescence; 5.9% of 77,000 active; T. cruzi beta-gal in NIH3T3, GalScreen luminescence, 90 h; inhibition, % at 8.34 µM; AID 624255, 2012;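 active = mean inhibition above about 93%, with at least 55% of replicates each passing it, limit read from the data, passing the limit was not always enough; inconclusive = only one of those two conditions holds; inactive = neither condition holds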
IDH1 R132H inh – inhibitors of IDH1 R132H reductase, primary screen, biochemical, plate reader, single point; Isocitrate dehydrogenase [NADP] cytoplasmic (Homo sapiens), O75874; diaphorase/resazurin fluorescence, 60 min; inhibition, % at 10 µM; 0.18% of 70,000 active; in the data active = inhibition above about 34%; inconclusive = no clear call, values can overlap the other calls; inactive = below about 11%
Target sequence (O75874 whole entry R132H): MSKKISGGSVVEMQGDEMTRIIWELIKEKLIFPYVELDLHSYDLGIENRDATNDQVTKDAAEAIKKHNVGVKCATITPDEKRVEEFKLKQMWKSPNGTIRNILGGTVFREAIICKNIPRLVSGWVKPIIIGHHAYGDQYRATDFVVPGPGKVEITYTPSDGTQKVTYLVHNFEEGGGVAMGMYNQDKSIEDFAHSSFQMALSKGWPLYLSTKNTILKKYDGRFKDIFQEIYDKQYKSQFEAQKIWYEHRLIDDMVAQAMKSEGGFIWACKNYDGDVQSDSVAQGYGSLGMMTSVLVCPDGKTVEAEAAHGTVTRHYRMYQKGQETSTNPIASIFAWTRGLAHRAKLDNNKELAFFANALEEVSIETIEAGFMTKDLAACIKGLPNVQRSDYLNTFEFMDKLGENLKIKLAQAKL
T cruzi growth-2 – T. cruzi intracellular proliferation inhibitors, confirmation, cell-based, NIH3T3 host, beta-gal parasite, luminescence, cherry-pick; shares compounds with T cruzi growth-1; T. cruzi beta-gal in NIH3T3, GalScreen luminescence, 90 h; inhibition, % at 8.35 µM; 72% of 5,600 active; AID 651739, 2012;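 active = mean replicate inhibition above about 95% and at least 55% of replicates individually reaching it, limit read from the data; inconclusive = only one of the two criteria is met; inactive = neither criterion is met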
T cruzi growth-3 – inhibitors of intracellular T. cruzi replication, confirmation, NIH3T3 host cells, beta-gal parasites, cherry-pick, set 2. shares compounds with T cruzi growth-1. T. cruzi beta-gal in NIH3T3, GalScreen luminescence, 90 h. inhibition, % at 2.09 µM. 21% of 5,600 active;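 active = mean inhibition above about 95%, with at least 55% of replicates also reaching it, limit read from the data; inconclusive = meets just one of the two conditions; inactive = meets neither condition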
NIH3T3 tox – cytotoxicity in mouse NIH/3T3 fibroblasts, confirmation, cytotoxicity control for T. cruzi proliferation inhibitor project, cell-based, cherry-pick, single point; shares compounds with T cruzi growth-1; NIH/3T3 viability, CellTiter-Glo ATP luminescence, 90 h; cytotoxicity (signal decrease), % at 8.35 µM; 14% of 5,600 active; AID 651742, 2012;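 active = mean signal decrease across replicates above about 35% based on untreated-well scatter, with enough replicates individually passing, limit read from the data; inconclusive = no rule stated though some were filed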
3T3 cytotox 2 – NIH/3T3 fibroblast cytotoxicity, confirmation, cytotoxicity control, cell-based, cherry-pick, single point, set 2; shares compounds with T cruzi growth-1; NIH/3T3 viability, CellTiter-Glo ATP luminescence, 90 h; inhibition, % at 24.9 µM; 56% of 5,600 active;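 active = mean loss of cell viability signal at or above a set limit, and enough replicates individually reaching it; inconclusive = meets only the mean limit or only the replicate share; inactive = meets neither condition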
Numbers stand for hits. Only some compounds are listed: those with a hit (about 5.9% of all), similar ones and a draw of the others.

What do the screens show for `CCCC#Cc1ccc2c(c1)O[C@@H](CN(C)C(=O)NCCC)[C@@H](C)CN([C@@H](C)CO)S2(=O)=O`?
GASC1 inh: inactive; Pf Dd2 growth: inactive; T cruzi growth-1: inactive; IDH1 R132H inh: inactive

Results for C[C@H](CO)N1C[C@H](C)[C@H](CN(C)C(=O)Nc2ccccc2)Oc2ncc(/C=C/c3ccccc3)cc2C1=O ?
Pf Dd2 growth: inactive; T cruzi growth-1: 97; IDH1 R132H inh: inactive; T cruzi growth-2: 98; T cruzi growth-3: inactive; NIH3T3 tox: 36; 3T3 cytotox 2: 90

How did CC1CC(=O)c2cc(O)c(O)cc2C1 (stereo unspecified) do in these assays?
IDH1 R132H inh: inactive

How did COc1ccc(NC(=O)Nc2ccc3c(c2)C(=O)N([C@@H](C)CO)C[C@H](C)[C@@H](CN(C)Cc2ccc4c(c2)OCO4)OCCCC[C@H](C)O3)cc1 do in these assays?
GASC1 inh: inactive; Pf Dd2 growth: inactive; T cruzi growth-1: inconclusive; T cruzi growth-2: 103; T cruzi growth-3: inactive; NIH3T3 tox: inactive; 3T3 cytotox 2: 105

Results for O=C(c1ccc(F)cc1)N1CCCCN2[C@H](CO)[C@@H](c3ccc(-c4ccc(F)cc4)cc3)[C@@H]2C1 ?
Pf Dd2 growth: inactive; T cruzi growth-1: 100; T cruzi growth-2: 99; T cruzi growth-3: 103; NIH3T3 tox: inactive; 3T3 cytotox 2: 104

What do the screens show for `CN1C[C@H](O)COC[C@@H]2O[C@@H](CC(=O)N3CCN(c4ccccc4)CC3)CC[C@H]21`?
GASC1 inh: inactive; Pf Dd2 growth: inactive; T cruzi growth-1: inconclusive; T cruzi growth-2: 102; T cruzi growth-3: inactive; NIH3T3 tox: inactive; 3T3 cytotox 2: inactive

Results for C[C@H]1CN([C@@H](C)CO)C(=O)Cc2cc(NC(=O)c3ccncc3)ccc2O[C@@H]1CN(C)Cc1ccc(-c2ccccc2)cc1 ?
GASC1 inh: inactive; Pf Dd2 growth: inactive; T cruzi growth-1: inactive; IDH1 R132H inh: inactive

What do the screens show for `C[C@@H]1CN([C@@H](C)CO)C(=O)c2cc(NS(=O)(=O)c3ccccc3)ccc2O[C@@H](C)CCCCO[C@@H]1CN(C)C(=O)Nc1ccc(C(F)(F)F)cc1`?
GASC1 inh: inactive; Pf Dd2 growth: inactive; T cruzi growth-1: inconclusive; T cruzi growth-2: 104; T cruzi growth-3: inactive; NIH3T3 tox: inactive; 3T3 cytotox 2: 43

How did C[C@@H]1CCCCO[C@H](CN(C)Cc2ccc(C(F)(F)F)cc2)[C@H](C)CN([C@@H](C)CO)C(=O)c2cc(NC(=O)c3ccncc3)ccc2O1 do in these assays?
GASC1 inh: inactive; Pf Dd2 growth: inactive; T cruzi growth-1: inactive

How did Cc1ccc(S(=O)(=O)N(C)C[C@H]2OCCCC[C@@H](C)Oc3ccc(NC(=O)Nc4ccc5c(c4)OCO5)cc3C(=O)N([C@@H](C)CO)C[C@H]2C)cc1 do in these assays?
GASC1 inh: inactive; Pf Dd2 growth: inactive; IDH1 R132H inh: inactive

What do the screens show for `O=C(NC[C@H]1[C@H](c2ccccc2)[C@H](CO)N1Cc1ccccn1)C1CCCC1`?
GASC1 inh: inactive; Pf Dd2 growth: inactive; T cruzi growth-1: 97; T cruzi growth-2: inactive; T cruzi growth-3: inactive; NIH3T3 tox: inactive; 3T3 cytotox 2: inactive

What do the screens show for `CC(C)NC(=O)N1[C@H](C#N)[C@H](c2ccc(-c3ccc(F)cc3)cc2)[C@@H]1CO`?
GASC1 inh: inactive; Pf Dd2 growth: inconclusive; T cruzi growth-1: inconclusive; T cruzi growth-2: 96; T cruzi growth-3: 109; NIH3T3 tox: inactive; 3T3 cytotox 2: inactive

Screening data from PubChem BioAssay.
